This is an account of results in ChEMBL document CHEMBL2440113, “Synthesis, radiofluorination, and in vivo evaluation of novel fluorinated and iodinated radiotracers for PET imaging and targeted radionuclide therapy of melanoma” (J Med Chem, 2013).

Holding throughout (conditions): in vivo
A short description of series [1]: Ratio of drug level in tumor to bone in C57BL/6J mouse harboring mouse B16-Bl6 cells at 8 to 12 MBq, iv after 1 hr by PET analysis. It counts as ADME, organism-based. The method, boiled down: (§1)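 Static whole-body PET at 1 h after tail-vein injection of [18F]tracer (9-12 MBq/0.15 mL) in C57BL/6J mice carrying subcutaneous B16Bl6 shoulder tumours (3x10⁵ cells), imaged day 10 or 14. Mice under ketamine/xylazine ip. 25 min acquisition, OSEM reconstruction. ROI % ID/g = counts/g/min ÷ injected dose; ratios = tumour % ID/g ÷ organ % ID/g. n=2-8; mean ± SD.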

Series [2] is described as follows: Ratio of drug level in tumor to muscle in C57BL/6J mouse harboring mouse B16-Bl6 cells at 8 to 12 MBq, iv after 1 hr by PET analysis. It is filed as ADME, organism-based. The method, boiled down:
as §1

A further series relates to Bone. Nature of the series: Biodistribution in bone of C57BL/6J mouse harboring mouse B16-Bl6 cells at 8 to 12 MBq, iv after 1 hr by PET analysis. It counts as ADME, organism-based, Bone element. The method, boiled down:
(§2)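 C57BL/6J mice were inoculated s.c. on the right shoulder with 3x10⁵ B16Bl6 cells in PBS under isoflurane, and imaged at day 10 or 14 (tumor volume 431.8 ± 154.3 mm³). The ¹⁸F tracer was given i.v. via tail vein, 8-12 MBq (methods: 9-12 MBq/0.15 mL). Under ketamine/xylazine i.p., a 25-min whole-body static PET scan ran at 1 h. ROI %ID/g = counts/g/min ÷ injected dose. n=2-8; mean ± SD.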

For a further series, the system named is Muscle tissue. The series is described as follows: Biodistribution in muscle of C57BL/6J mouse harboring mouse B16-Bl6 cells at 8 to 12 MBq, iv after 1 hr by PET analysis. It counts as ADME, organism-based. The method, boiled down:
as §2

Series [3] concerns Mus musculus. The series is described as follows: Biodistribution in eye of C57BL/6J mouse harboring mouse B16-Bl6 cells at 8 to 12 MBq, iv after 1 hr by PET analysis. It is filed as ADME, organism-based. The method, boiled down:
as §2

For series [4], the system named is Mus musculus. The series is described as follows: Biodistribution in tumor of C57BL/6J mouse harboring mouse B16-Bl6 cells at 8 to 12 MBq, iv after 1 hr by PET analysis. It is filed as ADME, organism-based, Neoplasm. An outline of the steps:
as §1

Turning to `CCN(CC#CC[18F])CCNC(=O)c1cnc2cc(I)ccc2n1`, the Ratio in series [1] came to 1.46; in series [2], 5.07. Also, the Drug uptake is given as 2.77 % ID/g in the series with Bone, 0.82 % ID/g with Muscle tissue, 2.7 % ID/g with Mus musculus [3] and 4.16 % ID/g with Mus musculus [4].

As for `CCN(C/C=C/C[18F])CCNC(=O)c1cnc2cc(I)ccc2n1`, the figures for the Ratio in series [1] and in series [2] were 1.99 and 8.27, respectively. Further, the Drug uptake turned out to be 3.39 % ID/g in the series with Bone, 0.83 % ID/g with Muscle tissue, 9.49 % ID/g in the series on Mus musculus [3] and 6.74 % ID/g in the series with Mus musculus [4].

As for `CCN(CC[18F])CCNC(=O)c1cnc2cc(I)ccc2n1`, the results for the Ratio in series [1] and in series [2] were 1.31 and 1.95, respectively. Besides, the Drug uptake worked out at 1.31 % ID/g in the series with Bone, 1.02 % ID/g in the series with Muscle tissue, 1.4 % ID/g with Mus musculus [3] and 2.02 % ID/g with Mus musculus [4].

As to `CCN(CCC[18F])CCNC(=O)c1cnc2cc(I)ccc2n1`, the Ratio in series [1] was determined as 1.5; in series [2] it was 11.86. Also, the Drug uptake with Bone was found to be 7.05 % ID/g; with Muscle tissue it was 0.9 % ID/g; in the series with Mus musculus [3], 10.46 % ID/g; with Mus musculus [4], 10.56 % ID/g.
